Reference: ChEMBL document CHEMBL4513216, “Probing the Open Global Health Chemical Diversity Library for Multistage-Active Starting Points for Next-Generation Antimalarials” (ACS Infect Dis, 2020)

Assay: Toxicity liver stage against HepG2, at 10uM
Type: cell-based
Design: test concentration 10 uM, cell line HepG2-A16-CD81EGFP
Conditions: human, HepG2-A16-CD81EGFP cells; read-out: INHIBITION
Procedure, shortened: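 Uninfected HepG2-A16-CD81EGFP cells, 3 × 10^3 per well, 1536-well, plated on prespotted compound at 10 μM final, parasite-free screening media added to match infected plates; puromycin 10 μM positive, DMSO 0.5% negative; run in parallel with 48 h PbLuc assay at 37 °C, 5% CO2; viability by CellTiter-Glo luminescence, normalized to controls.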

Compound	cytotoxicity at 10 µM [%]
N#Cc1ccccc1NC(=O)c1ccc2c(c1)OCO2	-10.4
c1cc(-c2c[nH]c([C@@H]3COCCN3Cc3csnn3)n2)ccn1	3.07
CCNC(=O)NC[C@@H]1C=C(C)[C@H](CC(=O)NCCN(C)C)C[C@H]1C(C)C	2.43
CC(=O)c1cccc(S(=O)(=O)NCC(C)(O)c2cccs2)c1 (stereo not given)	-17
O=S(=O)(C1CC1)N1CCO[C@@H]2CN(Cc3ccco3)C[C@@H]2C1	-140
CN(C)C(=O)CN1CCO[C@H]2CN(c3ccccn3)C[C@H]21	8.16
CCN1C(=O)CC(c2cnn(C)c2)C12CCN(C(=O)c1ccc[nH]1)CC2 (stereo not given)	8.82
Cc1ccc(CN2CCC3(CCN(Cc4ccncc4)CC3)CC2)cc1	8.4
O=C(c1ccncc1)N1CCCn2nnc(Cn3cccn3)c2C1	6.01
COCc1ncn2c1CN(C(=O)c1cnc3ccccc3c1)CC2	-2.39
CO[C@@H]1CC[C@H]2[C@H]1OCCN2C(=O)C1CCOCC1	3.33
CC(=O)CSc1nnc2n1N=CN(c1cccc(Cl)c1)C2	1.05
Cc1noc2nc(C3CC3)c(Cl)c(C(=O)O)c12	-1.25
Cc1cccc(CNc2n[nH]c(C)n2)c1	-4.09
Cn1nccc1CNC(=O)C1CCCCC1	7.89
O=C(O)c1ccc(CN2CCCC(Cc3ccn[nH]3)C2)cc1 (stereo not given)	-6.08
O=S1(=O)NC(c2ccnc(N3CCCC3)n2)=Nc2ccccc21	12.8
c1cnc(CC2CCN(c3cnccn3)CC2)cn1	4.44
CN(CCOc1ccccc1F)C1CCOC1=O (stereo not given)	-147
CCn1ccnc1CN1CCN(C(C)C)CC1C (stereo not given)	-6.58
CC(C)Oc1ccccc1CNC(=O)N(C)C(C)CS(C)(=O)=O (stereo not given)	-48.4
O=C(NCC1CCOC1)c1cc(-c2ccccc2Cl)[nH]n1 (stereo not given)	-3.11
Cc1ccc(C(=O)N2CCOCC2)cc1NCc1ccsc1	-6.96
CCn1nc2c(cc1=O)CN(CCCOc1ccc(C#N)cc1)CC2	14
CN(C1CCN(c2ccccn2)CC1)S(=O)(=O)c1cccs1	13.3
CCC(C)(C)NC(=O)Cn1cc(C(N)=O)c(-c2ccccc2)n1	-6.84
COc1ccc(C)cc1CN(Cc1nc(C)c(C)o1)C1CCN(C)C1 (stereo not given)	-3.41

Compound	cytotoxicity at 10 µM [%]
CC(C)CC(NC(=O)c1ccn(C)c(=O)c1)c1cccs1 (stereo not given)	1.67
Cc1cccc(C2(O)CCN(C(=O)c3ccc(N(C)C)cc3)CC2)c1C	-2.96
C=C(C)CN(CC)Cc1nc(C)no1	-15.8
CC(C)N(CCS(C)(=O)=O)Cc1csc(-c2ccccc2F)n1	-49.3
Cc1cc(CNC(=O)Nc2cc(F)cc(N3CCCC3)c2)no1	-17.7
CN(CC(F)(F)F)C(=O)C1CSCN1C(=O)OC(C)(C)C (stereo not given)	-0.265
CNC(=O)[C@H]1C[C@@H]2CN(C(=O)c3ccncc3F)C[C@@H]2N1C	-111
Cc1csc(CN2C[C@@H]3CN(S(C)(=O)=O)CCO[C@@H]3C2)n1	-98.3
CN(C)C(=O)N1C[C@H]2CN(Cc3cccc(F)c3)C(=O)[C@H]2C1	4.61
O=C1NCCN(CC2CC2)C12CCN(Cc1ccc3c(c1)OCO3)CC2	-1.06
Cc1nn(C)c2nc(N(Cc3nccs3)C3CC3)sc12	-45.9
CCN1CCN(C(=O)c2ccc3c(c2)CCCN3)[C@H]2CS(=O)(=O)C[C@H]21	-57.8
Cc1cc2cccc(C(=O)N3CCOC(CCN(C)C)C3)c2o1 (stereo not given)	5.91
COc1ccc(NC(=O)N2CCCC(CO)C2)c(C)c1 (stereo not given)	-8.33
CC(C)CN1CCn2nc(CNc3ncnc4[nH]cnc34)cc2C1	6.88
Cc1cccc(=O)n1CCC(=O)N(C)Cc1cccc2ncccc12	0.66
CCn1cc(C(=O)NCc2cccnc2N(C)Cc2ccccc2)cn1	1.18
CC(C)[C@@H]1CN(CCOc2ccccc2)C[C@H]1NS(=O)(=O)N(C)C	-43
C=C(C)CNc1ccc(C(=O)N(CC)Cc2nccn2C)cn1	-9.36
Cc1cc(C)nc(N2CC[C@@]3(O)CCN(S(=O)(=O)N(C)C)C[C@H]3C2)n1	3.5
CCC(C(=O)N1CCN(C(=O)N2CCOCC2)CC1)n1cccn1 (stereo not given)	2.35
CC(=O)c1cnc(NCCN2CCCC2)nc1C	-3.73
O=C1NCC(c2ccc(Cl)cc2)Cc2[nH]c(CCN3CCOCC3)nc21 (stereo not given)	-5.68
CCCN(CCO)C(=O)c1cc(COc2ccc3c(c2)CCCC3)on1	-159
O=C1O[C@@H]2CN(C3CCOCC3)C[C@@H]2N1CCCc1ccc(F)cc1	5.77
CC(C)CNC(=O)CN1CCCC(c2ccc(C(=O)O)cc2)C1 (stereo not given)	-6.49
CCn1c(C2CCN(C(=O)c3ccc4cc[nH]c4c3)CC2)n[nH]c1=O	-18.5

Compound	cytotoxicity at 10 µM [%]
CN1N=C(C(=O)N2CCCC(CCc3cccc(F)c3)C2)CCC1=O (stereo not given)	-3.42
COc1ccc(C(=O)N2CCC3(CCC(=O)N(C(C)C)C3)CC2)cc1C	-3.47
O=C(CO)N1CCCC2(CCC(=O)N(CC3CC3)C2)C1 (stereo not given)	5.75
Cc1nn(CCNC(C)Cn2ccnc2)c(C)c1Cl (stereo not given)	-5.19
COc1cccc(C(C(=O)O)N2CCCN(C3CCCC3)CC2)c1OC (stereo not given)	-11.3
Cc1ccc(-c2nccn2-c2ccc(OC3CCN(C)CC3)cc2)o1	-10.4
CNC(=O)c1cc(OC)c(OC)cc1N(C)S(C)(=O)=O	-5.58
CCC(NC(=O)C1CCN(S(C)(=O)=O)CC1)c1ccc(C)cc1 (stereo not given)	-5.85
CC(C)(CNC1CCCN(Cc2ccccn2)C1)CN1CCOCC1 (stereo not given)	5.91
CCCNCc1cc2c(C)cc(C)cc2n2c(=O)n(C)nc12	-3.09
Cn1c(CN2CCCC(Cn3cncn3)C2)nc2ccccc21 (stereo not given)	-6.78
Cc1cnc(CN2CCC(N(C)Cc3noc(C4CC4)n3)C2)o1 (stereo not given)	-12.6
CS(=O)(=O)N1CCC(NC(=O)COc2ccc3ccccc3c2)CC1	-5.56
CCNC(=O)NC(=O)CN(CC(C)O)c1ccccc1 (stereo not given)	1.32
NC(=O)Cc1ccc(NC(=O)C2CCOCC2)cc1	-1.2
CC1CN(CC(=O)Nc2nncs2)CCN1c1nccs1 (stereo not given)	-15.7
CCc1[nH]ncc1C(=O)N1CCCC(n2nc(C)nc2C)C1 (stereo not given)	-6.02
O=C(Cn1nc(-c2ccc(F)cc2)oc1=O)Nc1ccccc1	0.967
CC(C)c1cc(NC(=O)CN2CCc3cncnc3C2)on1	-8.83
CN(Cc1ccsc1)C(=O)CN1CCOC(Cn2cccn2)C1 (stereo not given)	-14.7
c1csc(CN2CCc3ncnc(C4CCOC4)c3CC2)c1 (stereo not given)	8.01
O=C(c1cnccn1)N1C[C@@H](OCc2ccncc2)[C@@H]2OCCC[C@@H]21	-2.91
O=C1CCCN1Cc1nnc2n1CCN(Cc1ccoc1)CC2	2.72
CN(C)CCN1CCC2(CCCN(Cc3cccn3C)C2)C1=O (stereo not given)	-114
Cc1cccc(CN2CC[C@@H]3[C@@H]2CCN3Cc2cccs2)n1	-117
CC(C)=CCN1C[C@@H]2CC[C@H]1CN(C(=O)c1ccc3c(c1)OCO3)C2	-0.988
